MrgX1 ag: agonists of human MrgX1 receptor, primary screen, HEK293 cells, Fluo-4 calcium flux; B-score at 10 µM; Fluo-4 calcium fluorescence, agonist mode; stronger effect = higher value; AID 588627, 2011; 310,000 tested, 0.44% active;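 active = calcium response B-score plate-corrected fluorescence ratio at least 3 library SD, with starting fluorescence B-score inside 5 SD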
Target sequence (Q96LB2 whole entry, looked up): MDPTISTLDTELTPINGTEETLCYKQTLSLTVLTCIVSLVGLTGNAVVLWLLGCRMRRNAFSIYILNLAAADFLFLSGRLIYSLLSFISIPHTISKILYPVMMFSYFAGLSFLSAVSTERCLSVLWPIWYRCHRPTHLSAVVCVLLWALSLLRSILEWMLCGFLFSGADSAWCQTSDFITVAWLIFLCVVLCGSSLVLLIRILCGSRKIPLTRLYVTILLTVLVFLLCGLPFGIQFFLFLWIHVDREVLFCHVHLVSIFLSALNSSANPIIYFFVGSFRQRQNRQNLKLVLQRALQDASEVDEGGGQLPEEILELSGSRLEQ
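Assay system: MrgX1-expressing HEK293 cells / Amount: fifteen thousand cells per well / Doses: test compound in the initial addition of three / Timing: cells plated overnight, dye loaded 0.5 h 37 °C, 0.5 h room temperature / Technique: kinetic calcium dye fluorescence, Fluo-4 NW / Control set: positive and negative controls per plate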
RGS4 pot: RGS4 potentiators or activators, primary screen, cell-based, HEK293 M3R inducible RGS4, calcium flux | carbachol calcium flux Fluo4; stronger effect = lower value | B-score at 10 µM | 310,000 tested, 0.92% active;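 active = B-score of the integrated calcium signal more than 4 SD below the library mean, with starting fluorescence not abnormally high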;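 also: negative B-score means reduced calcium response which marks RGS4 activation or potentiation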
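Assay system: Inducible-RGS4 HEK293 cells carrying M3 receptor | Schedule: Compound preincubation 20 min at room temperature before agonist | Signal: Kinetic calcium fluorescence imaging with Fluo4-AM dye, 2 µM | Read-out basis: B score from integrated fluorescence ratio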
MrgX1 PAM: positive allosteric modulators of MrgX1, primary screen, HEK293 cells, Fluo-4 calcium flux; Mas-related G-protein coupled receptor member X1 (Homo sapiens), Q96LB2; FDSS; stronger effect = higher value; B-score at 10 µM; 310,000 tested, 0.63% active;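 active = plate-corrected calcium response at least 3 library SD above typical, normal starting fluorescence, not activating the receptor alone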;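 also: compound read alongside a low EC10 to EC30 dose of BAM8-22 agonist; peak minus trough fluorescence over baseline measured at the second addition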
RGS4 block: RGS4 inhibitors, primary screen, cell-based, HEK293 M3R inducible RGS4, calcium flux; Fluo-4 calcium flux; stronger effect = higher value; triggered by carbachol at its EC20; Regulator of G-protein signaling 4 (Homo sapiens), P49798; 310,000 tested, 0.45% active; B-score at 10 µM;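 active = B-score, a plate-corrected calcium signal, over three deviations above library mean, with baseline fluorescence within five deviations of library mean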;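 also: RGS4 expression induced by doxycycline in cells with stable M3 receptor; B-score is computed from the integrated fluorescence ratio over baseline after carbachol; higher B-score means a larger calcium signal and so more RGS4 inhibition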
Target sequence (P49798 whole entry, looked up): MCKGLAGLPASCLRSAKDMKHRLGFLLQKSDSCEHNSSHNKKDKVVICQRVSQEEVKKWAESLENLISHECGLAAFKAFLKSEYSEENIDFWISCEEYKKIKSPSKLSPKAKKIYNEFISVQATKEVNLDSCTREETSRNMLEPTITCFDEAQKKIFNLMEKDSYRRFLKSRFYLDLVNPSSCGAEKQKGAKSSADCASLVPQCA
MrgX1 antag: antagonists of human MrgX1 receptor, primary screen, HEK293 cells, Fluo-4 calcium flux. BAM8-22 antagonism; stronger effect = lower value. B-score at 10 µM. 310,000 tested, 1.3% active. AID 588676, 2011;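 active = calcium-response B-score plate-corrected more than 3 library SD below zero, starting fluorescence within 5 deviations, no agonist response on first addition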;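 also: peak minus trough fluorescence over baseline after final BAM8-22 challenge near maximal dose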
MrgX1 PAM conf: MrgX1 positive allosteric modulators, duplicate retest, confirmation, HEK293 cells, Fluo-4 calcium flux; AID 602413, 2012; shares compounds with MrgX1 PAM; 1,200 tested, 13% active; Fluo-4 calcium fluorescence, FDSS; activation (ratio percentage), % at 10 µM;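 active = ratio at least 3 SD above the weak peptide control, stable starting fluorescence, no direct agonism earlier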;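 also: compound followed by low BAM8-22 agonist challenge near EC20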
HEK293 Ca flux: nonspecific calcium signal in parental HEK293, confirmation, counter-screen for MrgX1 antagonist project, parental HEK293 cells, Fluo-4 calcium flux | shares compounds with MrgX1 antag | Fluo-4 calcium fluorescence, FDSS | fluorescence ratio F(max-min)/F0 at 10 µM | 4,000 tested, 2% active | AID 624111, 2012;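 active = duplicate-averaged calcium fluorescence ratio at least three times the standard deviation of buffer wells, a nonspecific response in parental cells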
HEK293 Ca counter: calcium response in parental HEK293 cells, primary screen, counter-screen for MrgX1 allosteric activator project, cell-based, Fluo-4 calcium flux, duplicate; shares compounds with MrgX1 antag; Fluo-4 fluorescence ratio; stronger effect = higher value; fluorescence ratio F(max-min)/F0 at 10 µM; 4,000 tested, 0.4% active; AID 624114, 2012;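 active = calcium fluorescence ratio, averaged over duplicates, at least 3 SD of the buffer-well ratio, meaning a nonspecific response in receptor-free cells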;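 also: untransfected parental HEK293 lacking MrgX1 used as counterscreen for MrgX1 allosteric activators; fluorescence change taken during the second addition on a kinetic imager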
HEK293 Ca cntr2: calcium response in parental HEK293 cells, primary screen, counter-screen for MrgX1 agonist project, cell-based, Fluo-4 calcium flux, duplicate, agonist mode | shares compounds with MrgX1 antag | Fluo-4 calcium fluorescence (FDSS); stronger effect = higher value | fluorescence ratio F(max-min)/F0 at 10 µM | 4,000 tested, 8.7% active;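 active = calcium fluorescence ratio at least three times the spread of buffer wells, meaning a non-specific response in parental cells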
Numbers stand for hits. Compounds with a hit are over-represented: about 3.5% of the library has one in this group of screens.

For Cc1ccc(S(=O)(=O)n2nc(-c3ccco3)nc2N)cc1 the results were MrgX1 ag inactive, RGS4 pot inactive, MrgX1 PAM inactive, RGS4 block inactive and MrgX1 antag inactive.
COc1ccc(/C=N/NC(=O)c2ccoc2C)cc1CN1CCN(c2ccc(F)cc2)CC1 was read as MrgX1 ag inactive, RGS4 pot inactive, MrgX1 PAM inactive, RGS4 block inactive and MrgX1 antag inactive.
Screening COc1ccc(C(=O)Nc2scc(-c3ccc(Cl)cc3Cl)c2C(N)=O)cc1 returned MrgX1 ag inactive, RGS4 pot inactive, MrgX1 PAM 27, RGS4 block inactive, MrgX1 antag inactive, MrgX1 PAM conf 20%, HEK293 Ca flux inactive, HEK293 Ca counter inactive and HEK293 Ca cntr2 inactive.
`COc1cc(SC)ccc1C(=O)OCC(=O)N1CCCC1` gave MrgX1 ag inactive, RGS4 pot inactive, MrgX1 PAM 11, RGS4 block inactive, MrgX1 antag inactive, MrgX1 PAM conf inactive, HEK293 Ca flux inactive, HEK293 Ca counter inactive and HEK293 Ca cntr2 inactive.
For C(#Cc1ccccc1)CN1CCCCC1 the results were MrgX1 ag inactive, RGS4 pot inactive, MrgX1 PAM inactive, RGS4 block inactive and MrgX1 antag inactive.
For O=C(c1ccccc1)c1nc[nH]c1C(=O)Nc1ccccc1 the results were MrgX1 ag inactive, RGS4 pot inactive, MrgX1 PAM 9.87, RGS4 block inactive, MrgX1 antag inactive, MrgX1 PAM conf inactive, HEK293 Ca flux inactive, HEK293 Ca counter inactive and HEK293 Ca cntr2 inactive.
Screening CC(=O)c1nnn(-c2nc(N)nc(N(c3ccccc3)c3ccccc3)n2)c1C returned MrgX1 ag inactive, RGS4 pot inactive, MrgX1 PAM 13.4, RGS4 block inactive, MrgX1 antag inactive, MrgX1 PAM conf 15.6%, HEK293 Ca flux inactive, HEK293 Ca counter inactive and HEK293 Ca cntr2 inactive.
Screening COc1cc(CCC(=O)N2CCN(c3cccc(C)c3C)CC2)cc(OC)c1OC returned MrgX1 ag inactive, RGS4 pot inactive, MrgX1 PAM inactive, RGS4 block inactive and MrgX1 antag inactive.
Screening COc1cc(C(C)=O)ccc1OCC(O)Cn1nc(C)c(Br)c1C (stereo unspecified) returned MrgX1 ag inactive, RGS4 pot inactive, MrgX1 PAM inactive, RGS4 block inactive and MrgX1 antag inactive.
For CCOC(=O)C1CCCCN1S(=O)(=O)c1cc2c(cc1C)NC(=O)CO2 (stereo unspecified) the results were MrgX1 ag inactive, RGS4 pot inactive, MrgX1 PAM inactive, RGS4 block inactive and MrgX1 antag inactive.
For COc1ccc(C[C@H]2CN3C(=NC[C@@H]3Cc3ccccc3)N2CCNC(=O)c2ccc(C)c(Br)c2)cc1 the results were MrgX1 ag inactive, RGS4 pot inactive, MrgX1 PAM inactive, RGS4 block inactive and MrgX1 antag inactive.
CS(=O)(=O)N(CC(=O)N1CCN(c2ccc(F)cc2)CC1)c1ccc(F)c(Cl)c1 was read as MrgX1 ag inactive, RGS4 pot inactive, MrgX1 PAM 6.8, RGS4 block inactive, MrgX1 antag inactive, MrgX1 PAM conf inactive, HEK293 Ca flux inactive, HEK293 Ca counter inactive and HEK293 Ca cntr2 inactive.
For O=C(c1ccc(Br)cc1)N1CCN(Cc2ccccc2)CC1 the results were MrgX1 ag inactive, RGS4 pot inactive, MrgX1 PAM 6.45, RGS4 block inactive, MrgX1 antag inactive, MrgX1 PAM conf inactive, HEK293 Ca flux inactive, HEK293 Ca counter inactive and HEK293 Ca cntr2 inactive.
Screening Cc1sc2ncnc(NCC(C)(C)N3CCOCC3)c2c1C returned MrgX1 ag inactive, RGS4 pot inactive, MrgX1 PAM 8.7, RGS4 block inactive, MrgX1 antag inactive, MrgX1 PAM conf inactive, HEK293 Ca flux inactive, HEK293 Ca counter inactive and HEK293 Ca cntr2 inactive.
For CCSc1nc2ccccc2c(=O)n1Cc1ccc(F)cc1 the results were MrgX1 ag inactive, RGS4 pot inactive, MrgX1 PAM 9.8, RGS4 block inactive, MrgX1 antag inactive, MrgX1 PAM conf inactive, HEK293 Ca flux inactive, HEK293 Ca counter inactive and HEK293 Ca cntr2 inactive.
O=C(O)c1ccccc1SCC(=O)N1c2ccccc2Sc2ccccc21 was read as MrgX1 ag inactive, RGS4 pot inactive, MrgX1 PAM inactive, RGS4 block inactive and MrgX1 antag inactive.
For Cn1c(-c2ccccc2)cc2onc(-c3ccccc3)c2c1=O the results were MrgX1 ag inactive, MrgX1 PAM 12, MrgX1 antag inactive, MrgX1 PAM conf 21.0%, HEK293 Ca flux inactive, HEK293 Ca counter inactive and HEK293 Ca cntr2 inactive.
CCCc1cc(-c2n[nH]c(=S)n2-c2cccc(C)c2)cs1 was read as MrgX1 ag inactive, RGS4 pot inactive, MrgX1 PAM 8, RGS4 block inactive, MrgX1 antag inactive, MrgX1 PAM conf inactive, HEK293 Ca flux inactive, HEK293 Ca counter inactive and HEK293 Ca cntr2 inactive.
For c1ccc(-n2cnc3cc(NCc4cccs4)ccc32)cc1 the results were MrgX1 ag inactive, RGS4 pot inactive, MrgX1 PAM inactive, RGS4 block inactive and MrgX1 antag inactive.
`CC(C)Cc1nnc(NC(=O)CCC(=O)N2CCN(c3ccccc3F)CC2)s1` gave MrgX1 ag inactive, RGS4 pot inactive, MrgX1 PAM inactive, RGS4 block inactive and MrgX1 antag inactive.
`O=C1C2CC=C(Cl)CC2C(=O)N1CCCCCCN1C(=O)C2CC=C(Cl)CC2C1=O` (stereo unspecified) gave MrgX1 ag inactive, RGS4 pot inactive, MrgX1 PAM 6.5, RGS4 block inactive, MrgX1 antag inactive, MrgX1 PAM conf inactive, HEK293 Ca flux inactive, HEK293 Ca counter inactive and HEK293 Ca cntr2 inactive.
For O=C(NC12CC3CC(CC(C3)C1)C2)c1cc(F)c(F)c(F)c1F the results were MrgX1 ag inactive, RGS4 pot inactive, MrgX1 PAM 6.6, RGS4 block inactive, MrgX1 antag inactive, MrgX1 PAM conf inactive, HEK293 Ca flux inactive, HEK293 Ca counter inactive and HEK293 Ca cntr2 inactive.
For CCOc1ccccc1NC(=O)CN1C(=O)COc2ccc(C)cc21 the results were MrgX1 ag inactive, RGS4 pot inactive, MrgX1 PAM inactive, RGS4 block inactive and MrgX1 antag inactive.

Screening results from PubChem BioAssay.
